The source of these data is paper PMC3889329 (Diabetes Therapy, 2013).

By IC50 is commonly meant the concentration at which inhibition is half-maximal.

For series [1], the system named is patients with type 2 diabetes mellitus. The series is described as follows: Urinary glucose excretion. Type of series: in vivo, human. As to conditions: day 1. The method, boiled down:
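All urine was collected over 24 h on days −2, −1, 1, 8 and 9, extended to 48 h after day 1 and 72 h after day 9. Ae0–24 was measured after a single dose with OGTT (75 g glucose, day 1) and after multiple daily doses, fasting (day 8) or with OGTT (day 9). Results are mean (SD) for the treated set.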

For series [2] the test system is unchanged. As to the kind of experiment: Fasting plasma glucose. Type of series: in vivo, human. The conditions noted are these: day 10, 1 day after the last dose. The method, boiled down: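 Fasting plasma glucose was measured after a 10 h overnight fast. Dosing was oral, once daily with 240 mL water: a single dose on day 1, none on day 2, then daily on days 3–9. Patients were randomized 3:1 to test compound or placebo within each dose group (2.5, 10, 25, 100 mg; n = 12 per group). Descriptive statistics used the treated set (n = 48).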

The next series relates to SGLT2. The conditions noted are these: in vitro, cited from earlier work.
The subject of another series is healthy volunteers. As to conditions: single oral doses; cited from earlier work.

Turning to `OC[C@H]1O[C@@H](c2ccc(Cl)c(Cc3ccc(O[C@H]4CCOC4)cc3)c2)[C@H](O)[C@@H](O)[C@@H]1O` [Empagliflozin], the “Amount of glucose excreted in the urine over 24 h (Ae0–24)” value in series [1] (2.5 mg single dose, OGTT conditions) is on record as 46.3 g. For the same molecule, in series [1] (single dose), the “Increase in UGE with fourfold dose increase from 2.5 to 10 mg” value was “more than a twofold increase” and the “Increase in UGE with fourfold dose increase from 25 to 100 mg” value is on record as ~1.2 fold. Also, in series [2], the “FPG lower than on day 1” value was “at least 14%”. Besides, in the series with SGLT2, the pIC50 (SE), inhibition of SGLT2 was 8.5. The IC50 with SGLT2 (read-out: IC50, inhibition of SGLT2) is 3.1 nM. The Tolerability entry in the series with healthy volunteers is reported as “well tolerated”.
